{
  "source": "ChEMBL document CHEMBL3244092",
  "about": "“Synthesis of episilon-rhodomycinone glycosides” (1977)",
  "note": "The source made the active and inactive calls. The calls are words filed in the database; no cut-off is given here.",
  "data": [
    {"test_system": "Bacillus subtilis", "assay": "Antibacterial activity against Bacillus subtilis", "assay_type": "functional, organism-based", "values": [
      {"smiles": "CC[C@@]1(O)C[C@H](O[C@H]2C[C@H](OC(C)=O)[C@H](OC(C)=O)CO2)c2c(O)c3c(c(O)c2[C@H]1C(=O)OC)C(=O)c1cccc(O)c1C3=O", "Activity": "Active"}
    ]},
    {"test_system": "P388", "assay": "Antitumor activity against mouse P388 cells allografted in CDF mouse assessed as tumor growth inhibition at 64 mg/kg/day relative to control", "assay_type": "functional", "method_in_brief": "(§1)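 P388 lymphatic leukemia carried in CDF mice, with compound given as a daily dose in mg/kg/day. Activity was read out as T/C, treated versus control. Route, vehicle and schedule length are not given.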", "units": {"T/C": "%"}, "values": [
      {"smiles": "CC[C@@]1(O)C[C@H](O[C@H]2C[C@H](OC(C)=O)[C@H](OC(C)=O)CO2)c2c(O)c3c(c(O)c2[C@H]1C(=O)OC)C(=O)c1cccc(O)c1C3=O", "T/C": 125}
    ]},
    {"test_system": "P388", "assay": "Antitumor activity against mouse P388 cells allografted in CDF mouse assessed as tumor growth inhibition at 32 to 128 mg/kg/day relative to control", "assay_type": "functional", "method_in_brief": "as §1", "units": {"T/C": "%"}, "values": [
      {"smiles": "CC[C@@]1(O)C[C@H](O[C@H]2C[C@H](OC(C)=O)[C@H](OC(C)=O)CO2)c2c(O)c3c(c(O)c2[C@H]1C(=O)OC)C(=O)c1cccc(O)c1C3=O", "T/C": 110}
    ]},
    {"test_system": "P388", "assay": "Antitumor activity against mouse P388 cells allografted in CDF mouse assessed as tumor growth inhibition at 13 mg/kg/day relative to control", "assay_type": "functional", "method_in_brief": "as §1", "units": {"T/C": "%"}, "values": [
      {"smiles": "CC[C@@]1(O)C[C@H](O[C@H]2C[C@H](O)[C@H](O)CO2)c2c(O)c3c(c(O)c2[C@H]1C(=O)OC)C(=O)c1cccc(O)c1C3=O", "T/C": 115}
    ]},
    {"test_system": "P388", "assay": "Antitumor activity against mouse P388 cells allografted in CDF mouse assessed as tumor growth inhibition at 18 mg/kg/day relative to control", "assay_type": "functional", "method_in_brief": "as §1", "units": {"T/C": "%"}, "values": [
      {"smiles": "CC[C@@]1(O)C[C@H](O[C@H]2C[C@H](O)[C@H](O)[C@H](C)O2)c2c(O)c3c(c(O)c2[C@H]1C(=O)OC)C(=O)c1cccc(O)c1C3=O", "T/C": 109}
    ]},
    {"test_system": "Enterobacteria phage lambda", "assay": "Induction of lambda phage production in streptomycin-dependent lysogenic Escherichia coli W1709(lambda) assessed as ratio of plaques in treated culture to control", "assay_type": "functional", "values": [
      {"smiles": "CC[C@@]1(O)C[C@H](O[C@@H]2O[C@H](COC(=O)c3ccccc3)[C@@H](OC(=O)c3ccccc3)[C@H]2OC(=O)c2ccccc2)c2c(O)c3c(c(O)c2[C@H]1C(=O)OC)C(=O)c1cccc(O)c1C3=O", "Activity": "inactive"},
      {"smiles": "CC[C@@]1(O)C[C@H](O[C@H]2C[C@H](O)[C@H](O)[C@H](C)O2)c2c(O)c3c(c(O)c2[C@H]1C(=O)OC)C(=O)c1cccc(O)c1C3=O", "Activity": "inactive"},
      {"smiles": "CC[C@@]1(O)C[C@H](O[C@H]2C[C@H](OC(C)=O)[C@@H](OC(C)=O)[C@H](C)O2)c2c(O)c3c(c(O)c2[C@H]1C(=O)OC)C(=O)c1cccc(O)c1C3=O", "Activity": "inactive"},
      {"smiles": "CC[C@@]1(O)C[C@H](O[C@@H]2OC[C@H](OC(C)=O)[C@@H](OC(C)=O)[C@H]2OC(C)=O)c2c(O)c3c(c(O)c2[C@H]1C(=O)OC)C(=O)c1cccc(O)c1C3=O", "Activity": "inactive"},
      {"smiles": "CC[C@@]1(O)C[C@H](O[C@@H]2O[C@H](CO)[C@@H](O)[C@H](O)[C@H]2O)c2c(O)c3c(c(O)c2[C@H]1C(=O)OC)C(=O)c1cccc(O)c1C3=O", "Activity": "inactive"},
      {"smiles": "CC[C@@]1(O)C[C@H](O[C@@H]2O[C@@H](C)[C@H](OC(C)=O)[C@@H](OC(C)=O)[C@H]2OC(C)=O)c2c(O)c3c(c(O)c2[C@H]1C(=O)OC)C(=O)c1cccc(O)c1C3=O", "Activity": "inactive"},
      {"smiles": "CC[C@@]1(O)C[C@H](O[C@H]2C[C@H](OC(C)=O)[C@H](OC(C)=O)[C@H](C)O2)c2c(O)c3c(c(O)c2[C@H]1C(=O)OC)C(=O)c1cccc(O)c1C3=O", "Activity": "inactive"},
      {"smiles": "CC[C@@]1(O)C[C@H](O[C@@H]2O[C@@H](C)[C@@H](OC(C)=O)[C@@H](OC(C)=O)[C@@H]2OC(C)=O)c2c(O)c3c(c(O)c2[C@H]1C(=O)OC)C(=O)c1cccc(O)c1C3=O", "Activity": "inactive"},
      {"smiles": "CC[C@@]1(O)C[C@H](O[C@@H]2O[C@H](CO)[C@@H](O)[C@H]2O)c2c(O)c3c(c(O)c2[C@H]1C(=O)OC)C(=O)c1cccc(O)c1C3=O", "Activity": "inactive"},
      {"smiles": "CC[C@@]1(O)C[C@H](O[C@H]2C[C@H](OC(=O)c3ccc([N+](=O)[O-])cc3)[C@@H](COC(=O)c3ccc([N+](=O)[O-])cc3)O2)c2c(O)c3c(c(O)c2[C@H]1C(=O)OC)C(=O)c1cccc(O)c1C3=O", "Activity": "inactive"},
      {"smiles": "CC[C@@]1(O)C[C@H](O[C@H]2C[C@H](O)[C@@H](O)[C@H](C)O2)c2c(O)c3c(c(O)c2[C@H]1C(=O)OC)C(=O)c1cccc(O)c1C3=O", "Activity": "inactive"},
      {"smiles": "CC[C@@]1(O)C[C@H](O[C@@H]2OC[C@H](OC(C)=O)[C@H](OC(C)=O)[C@H]2OC(C)=O)c2c(O)c3c(c(O)c2[C@H]1C(=O)OC)C(=O)c1cccc(O)c1C3=O", "Activity": "inactive"},
      {"smiles": "CC[C@@]1(O)C[C@H](O[C@H]2C[C@H](O)[C@H](O)CO2)c2c(O)c3c(c(O)c2[C@H]1C(=O)OC)C(=O)c1cccc(O)c1C3=O", "Activity": "inactive"},
      {"smiles": "CC[C@@]1(O)C[C@H](O[C@@H]2OC[C@@H](OC(C)=O)[C@@H](OC(C)=O)[C@@H]2OC(C)=O)c2c(O)c3c(c(O)c2[C@H]1C(=O)OC)C(=O)c1cccc(O)c1C3=O", "Activity": "inactive"},
      {"smiles": "CC[C@@]1(O)C[C@H](O[C@@H]2O[C@H](COCc3ccccc3)[C@@H](OCc3ccccc3)[C@@H]2OCc2ccccc2)c2c(O)c3c(c(O)c2[C@H]1C(=O)OC)C(=O)c1cccc(O)c1C3=O", "Activity": "inactive"},
      {"smiles": "CC[C@@]1(O)C[C@H](O[C@@H]2O[C@@H](COC(=O)c3ccccc3)[C@@H](OC(=O)c3ccccc3)[C@H]2OC(=O)c2ccccc2)c2c(O)c3c(c(O)c2[C@H]1C(=O)OC)C(=O)c1cccc(O)c1C3=O", "Activity": "inactive"},
      {"smiles": "CC[C@@]1(O)C[C@H](O[C@@H]2OC[C@H](O)[C@H](O)[C@H]2O)c2c(O)c3c(c(O)c2[C@H]1C(=O)OC)C(=O)c1cccc(O)c1C3=O", "Activity": "inactive"},
      {"smiles": "CC[C@@]1(O)C[C@H](O[C@H]2C[C@H](OC(C)=O)[C@H](OC(C)=O)CO2)c2c(O)c3c(c(O)c2[C@H]1C(=O)OC)C(=O)c1cccc(O)c1C3=O", "Activity": "inactive"},
      {"smiles": "CC[C@@]1(O)C[C@H](O[C@@H]2O[C@@H](CO)[C@@H](O)[C@H]2O)c2c(O)c3c(c(O)c2[C@H]1C(=O)OC)C(=O)c1cccc(O)c1C3=O", "Activity": "inactive"},
      {"smiles": "CC[C@@]1(O)C[C@H](O[C@@H]2O[C@H](COC(=O)c3ccc([N+](=O)[O-])cc3)[C@H](OC(=O)c3ccc([N+](=O)[O-])cc3)[C@H]2OC(=O)c2ccc([N+](=O)[O-])cc2)c2c(O)c3c(c(O)c2[C@H]1C(=O)OC)C(=O)c1cccc(O)c1C3=O", "Activity": "inactive"},
      {"smiles": "CC[C@@]1(O)C[C@H](O[C@H]2C[C@H](O)[C@@H](CO)O2)c2c(O)c3c(c(O)c2[C@H]1C(=O)OC)C(=O)c1cccc(O)c1C3=O", "Activity": "inactive"},
      {"smiles": "CC[C@@]1(O)C[C@H](O[C@@H]2O[C@H](COC(C)=O)[C@@H](OC(C)=O)[C@H](OC(C)=O)[C@H]2OC(C)=O)c2c(O)c3c(c(O)c2[C@H]1C(=O)OC)C(=O)c1cccc(O)c1C3=O", "Activity": "inactive"},
      {"smiles": "CC[C@@]1(O)C[C@H](O[C@@H]2O[C@H](CO)[C@H](O)[C@H]2O)c2c(O)c3c(c(O)c2[C@H]1C(=O)OC)C(=O)c1cccc(O)c1C3=O", "Activity": "inactive"},
      {"smiles": "CC[C@@]1(O)C[C@H](O[C@@H]2OC[C@@H](OC(C)=O)[C@@H](OC(C)=O)[C@H]2OC(C)=O)c2c(O)c3c(c(O)c2[C@H]1C(=O)OC)C(=O)c1cccc(O)c1C3=O", "Activity": "inactive"},
      {"smiles": "CC[C@@]1(O)C[C@H](O[C@@H]2OC[C@@H](OC(C)=O)[C@H](OC(C)=O)[C@H]2OC(C)=O)c2c(O)c3c(c(O)c2[C@H]1C(=O)OC)C(=O)c1cccc(O)c1C3=O", "Activity": "inactive"},
      {"smiles": "CC[C@@]1(O)C[C@H](O[C@@H]2O[C@@H](C)[C@@H](O)[C@@H](O)[C@@H]2O)c2c(O)c3c(c(O)c2[C@H]1C(=O)OC)C(=O)c1cccc(O)c1C3=O", "Activity": "inactive"}
    ]}
  ]
}
